HKDC1 inh: HKDC1 hexokinase inhibitors, primary screen, biochemical, fluorescence, uHTS; Q2TB90; recombinant HKDC1, G6PDH/diaphorase resazurin coupled fluorescence; inhibition, % at 20 µM; 340,000 compounds, 0.16% hits; AID 493160, 2011;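 active = inhibition above about 35% when tested at 20 µM, limit read from the data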
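Incubation: 90 min at room temperature in dark / Material: recombinant HKDC1 (HK5) hexokinase enzyme, produced in-house / Quantity: enzyme 5 µg/mL final / Compound: one dose of 20 µM, 1% DMSO / Reagent: glucose and ATP substrates / Buffer or medium: Tris pH 8.0 buffer with MgCl2, Tween-20, BSA, BME / Technique: resorufin fluorescence at 613 nm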
PfGluPho inh: PfG6PD enzyme inhibitors, primary screen, biochemical, fluorescence intensity, uHTS; inhibition, % at 20 µM; AID 504690, 2011; glucose-6-phosphate dehydrogenase-6-phosphogluconolactonase (Plasmodium falciparum 3D7); 350,000 compounds, 0.78% hits; PfGluPho enzyme, NADPH resazurin-diaphorase fluorescence;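 active = inhibition reaching at least a set limit at 20 µM in the primary screen, cut at about 59% in these data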
APOBEC3G inh: APOBEC3G DNA deaminase inhibitors, primary screen, biochemical, fluorescence, single-stranded DNA substrate, uHTS; DNA dC->dU-editing enzyme APOBEC-3G (Homo sapiens), Q9HC16; recombinant A3G, ssDNA deamination FAM/TAMRA fluorescence; inhibition, % at 20 µM; 330,000 compounds, 0.28% hits; AID 493012, 2011;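 active = inhibition of at least 40% at 20 µM, with no more than 30% in the related APOBEC3A deaminase screen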
APOBEC3A inh: APOBEC3A ssDNA deaminase inhibitors, primary screen, selectivity assay for APOBEC3G inhibitor project, biochemical, FAM/TAMRA oligo cleavage fluorescence. DNA dC->dU-editing enzyme APOBEC-3A (Homo sapiens), P31941. recombinant A3A, FAM/TAMRA ssDNA deamination fluorescence. inhibition, % at 20 µM. 330,000 compounds, 0.41% hits. AID 493011, 2011;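 active = at least 40% inhibition at 20 µM here, with at most 30% in a related deaminase screen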
Target sequence (P31941 whole entry, looked up): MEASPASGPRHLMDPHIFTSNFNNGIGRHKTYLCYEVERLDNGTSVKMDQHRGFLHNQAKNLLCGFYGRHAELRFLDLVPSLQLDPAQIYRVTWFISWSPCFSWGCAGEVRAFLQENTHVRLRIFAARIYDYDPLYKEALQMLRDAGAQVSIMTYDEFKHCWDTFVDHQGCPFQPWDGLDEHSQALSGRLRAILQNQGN
iPSC survival up: enhancers of single-cell hiPSC survival, primary screen, ATPlite luminescence | survival enhancement, % at 20 µM | AID 602274, 2012 | 100% = ROCK inhibitor wells, 0% = DMSO | 360,000 compounds, 0.044% hits; in the data active = survival enhancement above about 18%;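 note: cells exposed to compounds for 16 hours before the ATP read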
A3A conf: APOBEC3A deaminase inhibitors, retest, confirmation, selectivity assay for APOBEC3G inhibitor project, biochemical, single concentration, fluorescence readout. shares compounds with APOBEC3A inh. recombinant A3A, ssDNA deaminase UDG fluorescence assay. inhibition, % at 20 µM. 1,400 compounds, 63% hits. AID 493151, 2011;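 active = inhibition reaching a set limit, 80% of the first screen's cutoff, at 20 µM in any replicate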
UDG ctr A3A: E. coli UDG inhibitors, confirmation, counter-screen for APOBEC3A inhibitor project, biochemical, single concentration, fluorescence, FAM/TAMRA oligo; shares compounds with APOBEC3A inh; UDG counterscreen, FAM/TAMRA uracil oligo fluorescence; inhibition, % at 20 µM; 1,000 tested, under 10 active; AID 504714, 2011; call rule not given here
A number is an active result; – = inactive; · = not tested or not shown. Most compounds without a hit are left out; they make up all but 1.4% or so of the library.

SMILES	HKDC1 inh	PfGluPho inh	APOBEC3G inh	APOBEC3A inh	iPSC survival up	A3A conf	UDG ctr A3A
CN(C)c1cccc(NC2=CC(=[N+]3CCOCC3)CC(C)(C)C2)c1	–	–	–	41	–	–	·
N#C/C(=C/c1ccccc1OCc1ccc(F)cc1)c1ccc(C(=O)O)cc1	–	–	–	67.4	–	–	·
CC1(OC(=O)C2CCCC2)C(=O)C=C2C=C(c3ccsc3)N(Cc3ccco3)C=C2C1=O (stereo not drawn)	–	–	–	–	–	·	·
Nn1c(SCC(=O)Nc2ccc3c(c2)OCCO3)nnc(CCC(=O)O)c1=O	–	–	–	74	–	60	–
N#CC1=C2SCC(O)(c3ccccc3)N2C(=O)CC1c1cccs1 (stereo not drawn)	–	–	·	·	–	·	·
COc1cc(/C=N/n2c(-c3cc(C)[nH]n3)n[nH]c2=S)cc(OC)c1O	–	–	–	–	–	·	·
COC[C@H]1CCCN1c1ccc2c(c1)O[C@H](COCc1ccccc1)CN([C@H](C)c1ccccc1)S2(=O)=O	·	·	·	·	–	·	·
Cc1ccc(C(=O)Nc2cc(Cl)ccc2-n2cncn2)o1	–	–	–	41.5	–	47.9	–
CCCCOc1ccc(NC(=O)CCSc2nccn2C)cc1	–	–	–	42	–	–	·
C[N+]1(CC#CC(O)(c2ccccc2)c2ccccc2)CCCC1	–	–	–	–	–	·	·
CN1CCN(c2ccc(Cl)cc2NC(=O)CC2OC(=O)c3ccccc32)CC1 (stereo not drawn)	–	–	–	96	–	69	–
O=S(=O)(/N=C(/Nc1cccc2ccccc12)c1ccc(F)cc1)c1ccccc1	–	–	–	–	–	·	·
NC1=NC(=Nc2ccc(Cl)cc2)c2ccccc21	–	–	–	–	–	·	·
CCCCC1(C)OC(=O)C(=Cc2ccc(-c3ccc(Cl)c(C(=O)O)c3)o2)C(=O)O1 (stereo not drawn)	–	–	–	54.6	–	30.0	–
C/C(=N\Nc1ccc(Cl)c(C(=O)O)c1)c1cccs1	–	–	–	42	–	–	·
CC(C)Cc1nnc(NC(=O)Nc2ccccc2)s1	–	–	–	70.2	–	–	–
Nn1c(Cc2ccccc2F)n[nH]c1=S	–	–	–	–	–	·	·
CCCN1C(=O)COc2ccc(C(=O)c3ccccc3C(=O)O)cc21	–	–	–	–	–	·	·
COc1cccc(CN(CC(=O)NCc2ccc(F)cc2)C(=O)c2ccco2)c1	–	–	–	45	–	–	–
C=C(C)COc1ccc(-c2ncnc(C(F)(F)F)c2-c2ccccc2)c(O)c1	–	–	–	–	–	·	·
COc1ccc(C(=O)NCC(=O)OCCCOC(=O)CNC(=O)c2ccc(OC)c(OC)c2)cc1OC	–	–	–	42	–	–	·
CC1(C(=O)NS(=O)(=O)c2ccccc2Cl)CCN1C(=O)C1CCCCC1 (stereo not drawn)	·	·	·	·	–	·	·
COc1ccc(S(=O)(=O)N(CCc2ccccc2)CC(=O)N2CCOCC2)cc1	–	–	–	–	–	·	·
O=C(CN(Cc1ccccc1)C(=O)c1ccco1)NCc1ccc(F)cc1	–	–	–	–	–	·	·
Cc1ccsc1/C=N/N=C/c1sccc1C	–	–	–	–	–	·	·
C=CCn1cccc(C(=O)Nc2ccc(OC)c(Cl)c2)c1=O	–	–	–	48	–	–	–
C[n+]1cccc(C(=O)Nc2ccccc2)c1	–	–	–	70	–	57	–

Screening results from PubChem.
